Measured values of several laboratories.
Each line is one published result; the experiments were not run side by side.
Target: Mitogen-activated protein kinase 15 (MAPK15, Homo sapiens, UniProt Q8TD08)
Sequence (Q8TD08 1-544, as in one of the studies): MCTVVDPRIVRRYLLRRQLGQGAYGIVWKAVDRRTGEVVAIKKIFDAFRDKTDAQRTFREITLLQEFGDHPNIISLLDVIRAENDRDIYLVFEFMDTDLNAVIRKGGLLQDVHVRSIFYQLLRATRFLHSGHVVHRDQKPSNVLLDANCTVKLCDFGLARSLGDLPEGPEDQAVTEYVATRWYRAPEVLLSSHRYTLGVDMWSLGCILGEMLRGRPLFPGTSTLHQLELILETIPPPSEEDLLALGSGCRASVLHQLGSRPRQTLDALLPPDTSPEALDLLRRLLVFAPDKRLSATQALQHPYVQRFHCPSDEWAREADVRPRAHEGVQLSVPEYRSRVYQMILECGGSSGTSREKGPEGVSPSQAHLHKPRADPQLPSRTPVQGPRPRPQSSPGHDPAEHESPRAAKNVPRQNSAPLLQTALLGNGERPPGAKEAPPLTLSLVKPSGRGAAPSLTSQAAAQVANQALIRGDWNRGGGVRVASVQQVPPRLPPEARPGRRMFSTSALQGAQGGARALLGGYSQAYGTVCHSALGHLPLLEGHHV

Compound | read-out | action | method | concentration | measurement | value
Cc1c[nH]c2nccc(Oc3c(F)cc(Nc4cc(Cl)nc(N)n4)cc3F)c12 | cell-free assay |  | competition with immobilised ligand | 0.1 µM | remaining binding | 100%
Oc1cccc(-c2nc(N3CCOCC3)c3oc4ncccc4c3n2)c1 | enzyme activity | inhibitor |  | 10 µM | remaining activity | 87%
COc1cc(/C=C/C(=O)CC(=O)/C=C/c2ccc(O)c(OC)c2)ccc1O | enzyme activity | inhibitor |  | 1 µM | activity vs control | 77%
FC(F)(F)Oc1cccc(-c2cnc3ccc(-c4ccncc4)nn23)c1 | enzyme activity | inhibitor | radiometric | 5 µM | activity vs control | 17%
CS(=O)(=O)c1cc(C2(NC(=O)c3cncc4c3cnn4-c3ccc(F)cc3)CC2)ccn1 | cell-free assay |  | competition with immobilised ligand | 1 µM | remaining binding | 100%
FC(F)c1nc2ccccc2n1-c1nc(N2CCOCC2)nc(N2CCOCC2)n1 | enzyme activity | inhibitor |  | 10 µM | remaining activity | 92%
Cc1sc(C(=O)NC2COC2)cc1-n1cc(NC(=O)Nc2c(F)cccc2Cl)cn1 | enzyme activity | inhibitor |  | 10 µM | remaining activity | 103%
CC(C)(C)c1nc(-c2cccc(NS(=O)(=O)c3c(F)cccc3F)c2F)c(-c2ccnc(N)n2)s1 | enzyme activity | inhibitor | radiometric | 1 µM | remaining activity | 80%
N#CC1(c2ccccn2)CCN(Cc2cc(C(=O)N3CCCC3)c(=O)n3ccccc23)CC1 | cell-free assay |  | competition with immobilised ligand | 1 µM | remaining binding | 92%
CC(C)(C)C(=O)c1sc(NC2CCCCC2)nc1N | enzyme activity | inhibitor |  | 10 µM | remaining activity | 43%
O=C(Nc1cnn(-c2csc(C(=O)NC3COC3)c2)c1)Nc1c(F)cccc1Cl | enzyme activity | inhibitor |  | 5 µM | remaining activity | 108%
CCC(=N\O)/C(C)=C/c1ccc(F)cc1 | cell-free assay |  | competition with immobilised ligand | 1 µM | remaining binding | 95%
Cn1cnc(Br)c1C1=CN(c2ncnc3[nH]cnc23)CCS1 | enzyme activity | inhibitor | radiometric | 2 µM | inhibition | 80.2%
Nc1ncnc2occ(-c3ccc(NC(=O)Nc4cc(C(F)(F)F)ccc4F)cc3)c12 | cell-free assay | inhibitor |  | 20 µM | remaining signal | 0.1%
